Measured values from ChEMBL document CHEMBL3044834, “Novel protoporphyrinogen oxidase inhibitors: 3H-pyrazolo[3,4-d][1,2,3]triazin-4-one derivatives” (J Agric Food Chem, 2008).

system: Echinochloa crus-galli; test: Herbicidal activity against Echinochloa crus-galli (barnyard grass) assessed as inhibition of fresh weed plant weight at 1500 g/ha using pre-emergence treatment protocol; type: functional

Row | Structure (SMILES) | inhibition at 1500 g/ha [%]
1 | C=CCN1C(=O)COc2cc(F)c(-n3nnc4c(cnn4CCC)c3=O)cc21 | 86.4

system: Digitaria sanguinalis; test: Herbicidal activity against Digitaria sanguinalis (hairy crabgrass) assessed as inhibition of fresh weed plant weight at 750 g/ha using post-emergence treatment protocol; type: functional
Outline: (§1)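 Test compounds made up as emulsions by dissolving in 100 µL N,N-dimethylformamide, then adding a little Tween 20 and water. For post-emergence, weed seedlings at one leaf and one stem were sprayed at the same rates as the pre-emergence test. Fresh weight was recorded 15 days after treatment and expressed as percent inhibition versus controls. All treatments were run in triplicate.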

Row | Structure (SMILES) | inhibition at 750 g/ha [%]
2 | C=CCN1C(=O)COc2cc(F)c(-n3nnc4c(cnn4CCC)c3=O)cc21 | 33.3

system: Amaranthus retroflexus; test: Herbicidal activity against Amaranthus retroflexus assessed as inhibition of fresh weed plant weight at 750 g/ha using pre-emergence treatment protocol; type: functional; outline: as §1

Row | Structure (SMILES) | inhibition at 750 g/ha [%]
3 | C=CCN1C(=O)COc2cc(F)c(-n3nnc4c(cnn4CCC)c3=O)cc21 | 100

system: Amaranthus retroflexus; test: Herbicidal activity against Amaranthus retroflexus assessed as inhibition of fresh weed plant weight at 375 g/ha using post-emergence treatment protocol; type: functional; outline: as §1

Row | Structure (SMILES) | inhibition at 375 g/ha [%]
4 | C=CCN1C(=O)COc2cc(F)c(-n3nnc4c(cnn4CCC)c3=O)cc21 | 100

system: Brassica rapa subsp. oleifera; test: Herbicidal activity against Brassica rapa subsp. oleifera assessed as inhibition of fresh weed plant weight at 187.5 g/ha using post-emergence treatment protocol; type: functional; outline: as §1

Row | Structure (SMILES) | inhibition at 187.5 g/ha [%]
5 | C=CCN1C(=O)COc2cc(F)c(-n3nnc4c(cnn4CCC)c3=O)cc21 | 12.6

system: Echinochloa crus-galli; test: Herbicidal activity against Echinochloa crus-galli (barnyard grass) assessed as inhibition of fresh weed plant weight at 375 g/ha using pre-emergence treatment protocol; type: functional; outline: as §1

Row | Structure (SMILES) | inhibition at 375 g/ha [%]
6 | C=CCN1C(=O)COc2cc(F)c(-n3nnc4c(cnn4CCC)c3=O)cc21 | 55

system: Digitaria sanguinalis; test: Herbicidal activity against Digitaria sanguinalis (hairy crabgrass) assessed as inhibition of fresh weed plant weight at 1500 g/ha using post-emergence treatment protocol; type: functional; outline: as §1

Row | Structure (SMILES) | inhibition at 1500 g/ha [%]
7 | C=CCN1C(=O)COc2cc(F)c(-n3nnc4c(cnn4CCC)c3=O)cc21 | 52.8

system: Digitaria sanguinalis; test: Herbicidal activity against Digitaria sanguinalis (hairy crabgrass) assessed as inhibition of fresh weed plant weight at 375 g/ha using post-emergence treatment protocol; type: functional; outline: as §1

Row | Structure (SMILES) | inhibition at 375 g/ha [%]
8 | C=CCN1C(=O)COc2cc(F)c(-n3nnc4c(cnn4CCC)c3=O)cc21 | 25

system: Amaranthus retroflexus; test: Herbicidal activity against Amaranthus retroflexus assessed as inhibition of fresh weed plant weight at 187.5 g/ha using post-emergence treatment protocol; type: functional; outline: as §1

Row | Structure (SMILES) | inhibition at 187.5 g/ha [%]
9 | C=CCN1C(=O)COc2cc(F)c(-n3nnc4c(cnn4CCC)c3=O)cc21 | 48.8

system: Brassica rapa subsp. oleifera; test: Herbicidal activity against Brassica rapa subsp. oleifera assessed as inhibition of fresh weed plant weight at 750 g/ha using post-emergence treatment protocol; type: functional; outline: as §1

Row | Structure (SMILES) | inhibition at 750 g/ha [%]
10 | C=CCN1C(=O)COc2cc(F)c(-n3nnc4c(cnn4CCC)c3=O)cc21 | 78.9

system: Echinochloa crus-galli; test: Herbicidal activity against Echinochloa crus-galli (barnyard grass) assessed as inhibition of fresh weed plant weight at 187.5 g/ha using pre-emergence treatment protocol; type: functional; outline: as §1

Row | Structure (SMILES) | inhibition at 187.5 g/ha [%]
11 | C=CCN1C(=O)COc2cc(F)c(-n3nnc4c(cnn4CCC)c3=O)cc21 | 42.9

system: Amaranthus retroflexus; test: Herbicidal activity against Amaranthus retroflexus assessed as inhibition of fresh weed plant weight at 750 g/ha using post-emergence treatment protocol; type: functional; outline: as §1

Row | Structure (SMILES) | inhibition at 750 g/ha [%]
12 | C=CCN1C(=O)COc2cc(F)c(-n3nnc4c(cnn4CCC)c3=O)cc21 | 100

system: Digitaria sanguinalis; test: Herbicidal activity against Digitaria sanguinalis (hairy crabgrass) assessed as inhibition of fresh weed plant weight at 1500 g/ha using pre-emergence treatment protocol; type: functional

Row | Structure (SMILES) | inhibition at 1500 g/ha [%]
13 | C=CCN1C(=O)COc2cc(F)c(-n3nnc4c(cnn4CCC)c3=O)cc21 | 90.7

system: Digitaria sanguinalis; test: Herbicidal activity against Digitaria sanguinalis (hairy crabgrass) assessed as inhibition of fresh weed plant weight at 187.5 g/ha using pre-emergence treatment protocol; type: functional

Row | Structure (SMILES) | inhibition at 187.5 g/ha [%]
14 | C=CCN1C(=O)COc2cc(F)c(-n3nnc4c(cnn4CCC)c3=O)cc21 | 37

system: Amaranthus retroflexus; test: Herbicidal activity against Amaranthus retroflexus assessed as inhibition of fresh weed plant weight at 1500 g/ha using post-emergence treatment protocol; type: functional; outline: as §1

Row | Structure (SMILES) | inhibition at 1500 g/ha [%]
15 | C=CCN1C(=O)COc2cc(F)c(-n3nnc4c(cnn4CCC)c3=O)cc21 | 100

system: Brassica rapa subsp. oleifera; test: Herbicidal activity against Brassica rapa subsp. oleifera assessed as inhibition of fresh weed plant weight at 375 g/ha using pre-emergence treatment protocol; type: functional

Row | Structure (SMILES) | inhibition at 375 g/ha [%]
16 | C=CCN1C(=O)COc2cc(F)c(-n3nnc4c(cnn4CCC)c3=O)cc21 | 82.8

system: Amaranthus retroflexus; test: Herbicidal activity against Amaranthus retroflexus assessed as inhibition of fresh weed plant weight at 187.5 g/ha using pre-emergence treatment protocol; type: functional

Row | Structure (SMILES) | inhibition at 187.5 g/ha [%]
17 | C=CCN1C(=O)COc2cc(F)c(-n3nnc4c(cnn4CCC)c3=O)cc21 | 67.2

system: Brassica rapa subsp. oleifera; test: Herbicidal activity against Brassica rapa subsp. oleifera assessed as inhibition of fresh weed plant weight at 1500 g/ha using post-emergence treatment protocol; type: functional; outline: as §1

Row | Structure (SMILES) | inhibition at 1500 g/ha [%]
18 | C=CCN1C(=O)COc2cc(F)c(-n3nnc4c(cnn4CCC)c3=O)cc21 | 97.5

system: Echinochloa crus-galli; test: Herbicidal activity against Echinochloa crus-galli (barnyard grass) assessed as inhibition of fresh weed plant weight at 375 g/ha using post-emergence treatment protocol; type: functional; outline: as §1

Row | Structure (SMILES) | inhibition at 375 g/ha [%]
19 | C=CCN1C(=O)COc2cc(F)c(-n3nnc4c(cnn4CCC)c3=O)cc21 | 2.3

system: Digitaria sanguinalis; test: Herbicidal activity against Digitaria sanguinalis (hairy crabgrass) assessed as inhibition of fresh weed plant weight at 187.5 g/ha using post-emergence treatment protocol; type: functional; outline: as §1

Row | Structure (SMILES) | inhibition at 187.5 g/ha [%]
20 | C=CCN1C(=O)COc2cc(F)c(-n3nnc4c(cnn4CCC)c3=O)cc21 | 8.3

system: Digitaria sanguinalis; test: Herbicidal activity against Digitaria sanguinalis (hairy crabgrass) assessed as inhibition of fresh weed plant weight at 750 g/ha using pre-emergence treatment protocol; type: functional

Row | Structure (SMILES) | inhibition at 750 g/ha [%]
21 | C=CCN1C(=O)COc2cc(F)c(-n3nnc4c(cnn4CCC)c3=O)cc21 | 71.7

system: Echinochloa crus-galli; test: Herbicidal activity against Echinochloa crus-galli (barnyard grass) assessed as inhibition of fresh weed plant weight at 750 g/ha using post-emergence treatment protocol; type: functional; outline: as §1

Row | Structure (SMILES) | inhibition at 750 g/ha [%]
22 | C=CCN1C(=O)COc2cc(F)c(-n3nnc4c(cnn4CCC)c3=O)cc21 | 7.3

system: Digitaria sanguinalis; test: Herbicidal activity against Digitaria sanguinalis (hairy crabgrass) assessed as inhibition of fresh weed plant weight at 375 g/ha using pre-emergence treatment protocol; type: functional

Row | Structure (SMILES) | inhibition at 375 g/ha [%]
23 | C=CCN1C(=O)COc2cc(F)c(-n3nnc4c(cnn4CCC)c3=O)cc21 | 67.4

system: Amaranthus retroflexus; test: Herbicidal activity against Amaranthus retroflexus assessed as inhibition of fresh weed plant weight at 1500 g/ha using pre-emergence treatment protocol; type: functional

Row | Structure (SMILES) | inhibition at 1500 g/ha [%]
24 | C=CCN1C(=O)COc2cc(F)c(-n3nnc4c(cnn4CCC)c3=O)cc21 | 100

system: Brassica rapa subsp. oleifera; test: Herbicidal activity against Brassica rapa subsp. oleifera assessed as inhibition of fresh weed plant weight at 375 g/ha using post-emergence treatment protocol; type: functional; outline: as §1

Row | Structure (SMILES) | inhibition at 375 g/ha [%]
25 | C=CCN1C(=O)COc2cc(F)c(-n3nnc4c(cnn4CCC)c3=O)cc21 | 45.1

system: Brassica rapa subsp. oleifera; test: Herbicidal activity against Brassica rapa subsp. oleifera assessed as inhibition of fresh weed plant weight at 1500 g/ha using pre-emergence treatment protocol; type: functional

Row | Structure (SMILES) | inhibition at 1500 g/ha [%]
26 | C=CCN1C(=O)COc2cc(F)c(-n3nnc4c(cnn4CCC)c3=O)cc21 | 100

system: Echinochloa crus-galli; test: Herbicidal activity against Echinochloa crus-galli (barnyard grass) assessed as inhibition of fresh weed plant weight at 1500 g/ha using post-emergence treatment protocol; type: functional; outline: as §1

Row | Structure (SMILES) | inhibition at 1500 g/ha [%]
27 | C=CCN1C(=O)COc2cc(F)c(-n3nnc4c(cnn4CCC)c3=O)cc21 | 20.1

system: Echinochloa crus-galli; test: Herbicidal activity against Echinochloa crus-galli (barnyard grass) assessed as inhibition of fresh weed plant weight at 187.5 g/ha using post-emergence treatment protocol; type: functional; outline: as §1

Row | Structure (SMILES) | inhibition at 187.5 g/ha [%]
28 | C=CCN1C(=O)COc2cc(F)c(-n3nnc4c(cnn4CCC)c3=O)cc21 | 1.5

system: Amaranthus retroflexus; test: Herbicidal activity against Amaranthus retroflexus assessed as inhibition of fresh weed plant weight at 375 g/ha using pre-emergence treatment protocol; type: functional

Row | Structure (SMILES) | inhibition at 375 g/ha [%]
29 | C=CCN1C(=O)COc2cc(F)c(-n3nnc4c(cnn4CCC)c3=O)cc21 | 77

system: Brassica rapa subsp. oleifera; test: Herbicidal activity against Brassica rapa subsp. oleifera assessed as inhibition of fresh weed plant weight at 750 g/ha using pre-emergence treatment protocol; type: functional

Row | Structure (SMILES) | inhibition at 750 g/ha [%]
30 | C=CCN1C(=O)COc2cc(F)c(-n3nnc4c(cnn4CCC)c3=O)cc21 | 100

system: Echinochloa crus-galli; test: Herbicidal activity against Echinochloa crus-galli (barnyard grass) assessed as inhibition of fresh weed plant weight at 750 g/ha using pre-emergence treatment protocol; type: functional

Row | Structure (SMILES) | inhibition at 750 g/ha [%]
31 | C=CCN1C(=O)COc2cc(F)c(-n3nnc4c(cnn4CCC)c3=O)cc21 | 62.8

system: Brassica rapa subsp. oleifera; test: Herbicidal activity against Brassica rapa subsp. oleifera assessed as inhibition of fresh weed plant weight at 187.5 g/ha using pre-emergence treatment protocol; type: functional

Row | Structure (SMILES) | inhibition at 187.5 g/ha [%]
32 | C=CCN1C(=O)COc2cc(F)c(-n3nnc4c(cnn4CCC)c3=O)cc21 | 26.9
